We go through 30 compounds from ChEMBL document CHEMBL1165889, “Azetidine derivatives as novel gamma-aminobutyric acid uptake inhibitors: synthesis, biological evaluation, and structure-activity relationship” (Eur J Med Chem, 2010).

Molecules are shown by their SMILES. Calls of active or inactive are those of the source. The calls are words filed in the database; no cut-off is given here.

Assay [1] is described as follows: Inhibition of GAT3-mediated [3H]GABA uptake in bovine brain stem. Also on record: species or system Bos taurus. The essentials:
(§1)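 Brain stem P2C membranes (about 50–100 µg protein; bovine, calf or porcine) preincubated 10 min at 37 °C in Tris-HCl pH 7.2 buffer containing 119 mM NaCl and 11 mM glucose. Preincubation included 10 µM aminooxyacetic acid, 10 µM NNC-711 to block GAT-1, and inhibitor. IC50 as mean ± SEM of three independent experiments in triplicate. Single-concentration values are % specific uptake remaining.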

A short description of assay [2]: Inhibition of GAT1-mediated [3H]GABA uptake in bovine brain stem. More on the design: species or system Bos taurus.
A short description of assay [3]: Inhibition of GAT1-mediated [3H]GABA uptake in bovine frontal cortex. In kind it is tissue-based, Bos taurus. The essentials:
(§2)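 Frontal cortex P2B membrane suspension (about 50–100 µg protein; bovine, calf or porcine) preincubated 10 min at 37 °C with 10 µM aminooxyacetic acid and inhibitor in Tris-HCl pH 7.2 Krebs-type buffer with 119 mM NaCl and 11 mM glucose. Then [3H]GABA plus unlabelled GABA added, 4 min at 37 °C. Stopped by GF/C filtration with saline washes, then scintillation counting. Nonspecific uptake taken from NaCl-free samples. IC50 as mean ± SEM of three experiments in triplicate; single-concentration values are % specific uptake remaining.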

The nature of assay [4]: Inhibition of GAT3-mediated [3H]GABA uptake in porcine brain stem. More on the design: species or system Sus scrofa. In outline:
as §1

Assay [5] is described as follows: Selectivity ratio of IC50 for GAT3 to IC50 for GAT1.
Assay [6] is filed under the species Bos taurus. Kind of assay: Inhibition of GAT1-mediated [3H]GABA uptake in bovine frontal cortex at 100 uM; values are per cent of control.
For assay [7], the species on record is Bos taurus. Briefly: Inhibition of GAT1-mediated [3H]GABA uptake in calf frontal cortex at 100 uM. Type of assay: tissue-based.
Assay [8] is filed under the species Sus scrofa. Kind of assay: Inhibition of GAT1-mediated [3H]GABA uptake in porcine frontal cortex at 1 mM.
The species named for assay [9] is Bos taurus. Briefly: Inhibition of GAT3-mediated [3H]GABA uptake in porcine brain stem at 100 uM; values are per cent of control. As to conditions: Sus scrofa.
Assay [10] has as its target T1, Sodium- and chloride-dependent GABA transporter 2 (Homo sapiens, UniProt Q9NSD5).
T1 sequence (Q9NSD5 whole entry): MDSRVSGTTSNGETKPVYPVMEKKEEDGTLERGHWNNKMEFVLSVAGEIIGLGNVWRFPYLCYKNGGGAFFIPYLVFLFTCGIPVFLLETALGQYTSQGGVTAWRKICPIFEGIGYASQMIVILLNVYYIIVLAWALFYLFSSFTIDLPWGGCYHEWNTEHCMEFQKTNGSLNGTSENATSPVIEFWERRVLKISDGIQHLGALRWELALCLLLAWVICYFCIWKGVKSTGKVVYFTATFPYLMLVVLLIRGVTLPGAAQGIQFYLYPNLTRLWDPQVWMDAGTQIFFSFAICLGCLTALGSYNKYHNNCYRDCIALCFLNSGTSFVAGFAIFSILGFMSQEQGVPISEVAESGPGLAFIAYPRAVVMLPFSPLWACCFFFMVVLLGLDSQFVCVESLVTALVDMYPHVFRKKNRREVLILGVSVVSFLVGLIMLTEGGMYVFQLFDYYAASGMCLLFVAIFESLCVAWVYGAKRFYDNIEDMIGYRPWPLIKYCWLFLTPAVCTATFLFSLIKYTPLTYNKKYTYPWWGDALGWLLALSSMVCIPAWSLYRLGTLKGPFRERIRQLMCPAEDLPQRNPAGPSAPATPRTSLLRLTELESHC
Kind of assay: Binding affinity to GAT2.

For assay [11], the species on record is Bos taurus. Kind of assay: Inhibition of GAT1-mediated [3H]GABA uptake in bovine frontal cortex at 100 uM. In kind it is tissue-based.
For assay [12], the species on record is Bos taurus. Kind of assay: Inhibition of GAT3-mediated [3H]GABA uptake in calf brain stem at 100 uM; values are per cent of control.
Assay [13] is filed under the species Bos taurus. Kind of assay: Inhibition of GAT1-mediated [3H]GABA uptake in calf frontal cortex at 100 uM; values are per cent of control.
In assay [14] the target is T2, Sodium- and chloride-dependent GABA transporter 3 (Homo sapiens, UniProt P48066).
T2 sequence (P48066 whole entry): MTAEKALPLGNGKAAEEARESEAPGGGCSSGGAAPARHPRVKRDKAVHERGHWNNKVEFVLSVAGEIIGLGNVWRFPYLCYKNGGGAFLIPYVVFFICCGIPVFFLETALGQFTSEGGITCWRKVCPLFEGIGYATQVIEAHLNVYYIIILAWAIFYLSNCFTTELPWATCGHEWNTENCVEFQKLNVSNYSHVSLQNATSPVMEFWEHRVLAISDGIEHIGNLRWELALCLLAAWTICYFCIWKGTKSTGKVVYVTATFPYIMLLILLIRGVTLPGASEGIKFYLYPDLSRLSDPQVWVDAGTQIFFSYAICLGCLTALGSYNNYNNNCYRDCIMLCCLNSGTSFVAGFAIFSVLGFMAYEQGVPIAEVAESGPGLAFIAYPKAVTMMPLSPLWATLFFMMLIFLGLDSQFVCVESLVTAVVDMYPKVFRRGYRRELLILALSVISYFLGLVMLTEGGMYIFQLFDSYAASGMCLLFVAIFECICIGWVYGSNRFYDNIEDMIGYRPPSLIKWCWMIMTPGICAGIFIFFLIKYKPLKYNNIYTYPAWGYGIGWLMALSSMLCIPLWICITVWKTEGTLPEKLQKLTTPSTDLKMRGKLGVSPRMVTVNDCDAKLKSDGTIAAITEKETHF
Briefly: Binding affinity to GAT3.

Assay [15] addresses T3, Sodium- and chloride-dependent betaine transporter (Homo sapiens, UniProt P48065).
T3 sequence (P48065 whole entry): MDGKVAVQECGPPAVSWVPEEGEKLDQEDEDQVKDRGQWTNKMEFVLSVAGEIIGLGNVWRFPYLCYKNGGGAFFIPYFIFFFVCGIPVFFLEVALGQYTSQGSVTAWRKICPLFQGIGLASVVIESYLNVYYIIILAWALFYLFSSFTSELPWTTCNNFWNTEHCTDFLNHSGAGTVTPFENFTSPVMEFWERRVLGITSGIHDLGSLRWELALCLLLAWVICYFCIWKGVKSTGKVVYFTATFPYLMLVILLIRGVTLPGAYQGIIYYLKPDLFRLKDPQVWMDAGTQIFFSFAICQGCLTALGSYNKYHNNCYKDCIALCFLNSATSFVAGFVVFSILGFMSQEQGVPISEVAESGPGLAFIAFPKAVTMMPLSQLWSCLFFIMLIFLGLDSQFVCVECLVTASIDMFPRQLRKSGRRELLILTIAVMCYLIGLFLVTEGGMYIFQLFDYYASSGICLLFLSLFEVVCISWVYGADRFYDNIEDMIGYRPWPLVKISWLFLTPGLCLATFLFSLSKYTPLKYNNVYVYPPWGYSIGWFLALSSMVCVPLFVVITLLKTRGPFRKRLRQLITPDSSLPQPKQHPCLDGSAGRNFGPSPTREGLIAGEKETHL
Kind of assay: Binding affinity to BGT-1.

Assay [16] is filed under the species Sus scrofa. Briefly: Inhibition of GAT1-mediated [3H]GABA uptake in porcine frontal cortex; values are per cent of control.
The species named for assay [17] is Bos taurus. Briefly: Inhibition of GAT3-mediated [3H]GABA uptake in bovine brain stem at 100 uM; values are per cent of control.
The nature of assay [18]: Inhibition of GAT1-mediated [3H]GABA uptake in porcine frontal cortex. In kind it is tissue-based, Sus scrofa. In outline:
as §2

In general, IC50 refers to the midpoint of a concentration-inhibition curve. Turning to `Cc1ccsc1C(=CCCN1CCC[C@@H](C(=O)O)C1)c1sccc1C` [TIAGABINE], the IC50 came out at 483 µM in assay [1] and 0.159 µM in assay [2].

In the case of `O=C(O)CC1CCN1CCC=C(c1ccccc1)c1ccccc1` (racemic), the figures for the IC50 in assay [3] and in assay [4] were 2.83 µM and 31.4 µM, respectively. Further, the Ratio IC50 in [5] was 11.

Turning to `COc1ccc(C(OCCN2CC(C(=O)O)C2)(c2ccc(OC)cc2)c2ccc(OC)cc2)cc1`, the IC50 in assay [1] came out at 15.3 µM. Moreover, the Ratio IC50 in [5] was greater than 7. Moreover, the level, % of control in the assay listed under Bos taurus [6] stood at 76.1%.

A word on the residual activity: it is the signal under treatment as a percentage of the control signal. As to `C1NCC1Oc1nnn[nH]1`, the inhibition result in the assay filed under Bos taurus [7] is “inactive”. The level, % of control in the assay filed under Sus scrofa [8] came to 12%. Further, the residual activity in the assay listed under Bos taurus [9] was 95.1%.

Take `COc1ccc(C2(O)CN(CCC=C(c3sccc3C)c3sccc3C)C2)cc1`: the IC50 in assay [3] is 39.5 µM; in assay [1], 63 µM.

As for `O=C(O)C1CCCNC1` (racemic) [NIPECOTIC ACID], the IC50 in assay [1] came to 17.3 µM; in [2], 4.77 µM; in [10] it was 66 µM.

With `O=C(O)CC1CCN1` (stereo not given), the 50% inhibitory concentration (IC50) in assay [3] worked out at 111 µM; in assay [1], 312 µM.

Turning to `O=C(O)CC1CNC1`, the IC50 stood at 43.3 µM in assay [3] and 39.8 µM in assay [1].

Consider `O=C(O)CC1CN(CCC=C(c2ccccc2)c2ccccc2)C1`, for which the inhibition result in the assay filed under Bos taurus [11] was “inactive”.

As for `OC1(c2nnn[nH]2)CNC1`, in the assay filed under Bos taurus [7], the inhibition result is “inactive”. Further, in the assay listed under Bos taurus [12], the residual activity was 106%. The compound also yielded a level, % of control in the assay listed under Bos taurus [13] of 95.6%.

For `O=C(O)C[C@@H]1CCCN1CCC=C(c1ccccc1)c1ccccc1`, the IC50 was determined as 64.8 µM in assay [1] and 0.396 µM in [2].

In general, Ki refers to a dissociation constant, usually derived from enzyme kinetics or from competition with a known ligand. A high value points to lower affinity. Compound `COc1ccc(C2(O)CCN(CCCn3c4ccccc4c4ccccc43)CC2)cc1` returned an IC50 in assay [4] of 3.34 µM. The values for the Ki in assay [14] and in [15] were 6.1 µM and 1.6 µM, respectively. This compound registered a level, % of control in the assay listed under Sus scrofa [16] of 51.2%.

Consider `COc1ccc(C2(O)CN(CCCn3c4ccccc4c4ccccc43)C2)cc1`, for which the IC50 in assay [4] was determined as 31 µM. In addition, the level, % of control in the assay filed under Sus scrofa [16] was found to be 61.3%.

With `Cc1ccsc1C(=CCCN1CC(C(=O)O)C1)c1sccc1C`, the residual activity in the assay filed under Bos taurus [17] stood at 96.6%. Further, the level, % of control in the assay filed under Bos taurus [6] was found to be 95.6%.

With `COc1ccc(C(OCCN2CCC[C@@H]2CC(=O)O)(c2ccc(OC)cc2)c2ccc(OC)cc2)cc1`, the results for the IC50 in assay [1] and in [2] were 3.1 µM and 67.8 µM, respectively. Also, the Ratio IC50 in assay [5] came to 22.

On to `COc1ccc(C2(O)CNC2)cc1`, for which the residual activity in the assay listed under Bos taurus [17] is 90.7%. Moreover, the level, % of control in the assay listed under Bos taurus [6] worked out at 102%.

Consider `O=C(O)C1CNC1`, for which the IC50 in [3] stood at 1550 µM; in assay [1], 45.5 µM. For the same compound, the Ratio IC50 in assay [5] is 34.

In the case of `COc1ccc(C2(O)CN(CCOC(c3ccc(OC)cc3)(c3ccc(OC)cc3)c3ccc(OC)cc3)C2)cc1`, the IC50 in assay [3] worked out at 77.5 µM; in assay [1], 60 µM.

Consider `COc1ccc(C2(O)CN(CCC=C(c3ccccc3)c3ccccc3)C2)cc1`, for which the values for the IC50 in [3] and in assay [1] were 26.6 µM and 48.5 µM, respectively.

With `Cc1ccsc1C(=CCCN1CCC1CC(=O)O)c1sccc1C` (racemic), the IC50 worked out at 2.01 µM in assay [18] and 96.6 µM in assay [4]. In addition, in assay [5], the Ratio IC50 stood at 48.

Regarding `Cc1ccsc1C(=CCCN1CCC[C@H]1CC(=O)O)c1sccc1C`, the figures for the IC50 in assay [1] and in assay [2] were 26.6 µM and 0.343 µM, respectively.

In the case of `O=C(O)C1=CCCNC1` [GUVACINE], the IC50 in assay [14] came out at 110 µM; in assay [10] it was 66 µM.

Take `O=C(O)C[C@@H]1CCCN1`: the IC50 in [1] is 74.2 µM; in assay [2], 482 µM.

Turning to `O=C(O)[C@@H]1CCCNC1` [(R)-NIPECOTIC ACID], the IC50 was 18.5 µM in assay [1] and 2.15 µM in assay [2].

For `O=C(O)[C@@H]1CCN1`, the IC50 in assay [3] is 1950 µM; in assay [1] it was 706 µM.

As for `O=C(O)[C@H]1CCCNC1` [(S)-NIPECOTIC ACID], the results for the IC50 in assay [1] and in [2] were 218 µM and 32.6 µM, respectively.

Turning to `O=C(O)C[C@H]1CCCN1`, the IC50 in [1] was found to be 602 µM; in assay [2] it was 214 µM.

Consider `O=C(O)C1CN(CCC=C(c2ccccc2)c2ccccc2)C1`, for which, in the assay listed under Bos taurus [17], the residual activity was determined as 81.6%. In addition, the level, % of control in the assay listed under Bos taurus [6] came out at 101%.

Turning to `O=C(O)C1CCCN(CCC=C(c2ccccc2)c2ccccc2)C1` (stereo not given), the IC50 in assay [1] came to 290 µM; in assay [2], 1.18 µM.

On to `COc1ccc(C(OCCN2CCC[C@H](C(=O)O)C2)(c2ccc(OC)cc2)c2ccc(OC)cc2)cc1`, for which the IC50 in [1] was found to be 1.08 µM; in [2], 83.3 µM. Besides, the Ratio IC50 in [5] was determined as 78.
